Experimental data reported in ChEMBL document CHEMBL4673199, “Potent and selective A3 adenosine receptor antagonists bearing aminoesters as heterobifunctional moieties” (RSC Med Chem, 2021).

What was measured:
Adenosine receptor A2b = molecular target: T1, Adenosine receptor A2b (Homo sapiens, UniProt P29275); assay: Antagonist activity at human A2B receptor expressed in CHO cell membrane assessed as reduction in NECA-stimulated adenylyl cyclase activity in presence of [alpha32P]ATP; assay type: functional, cell membranes
T1 sequence (P29275 whole entry): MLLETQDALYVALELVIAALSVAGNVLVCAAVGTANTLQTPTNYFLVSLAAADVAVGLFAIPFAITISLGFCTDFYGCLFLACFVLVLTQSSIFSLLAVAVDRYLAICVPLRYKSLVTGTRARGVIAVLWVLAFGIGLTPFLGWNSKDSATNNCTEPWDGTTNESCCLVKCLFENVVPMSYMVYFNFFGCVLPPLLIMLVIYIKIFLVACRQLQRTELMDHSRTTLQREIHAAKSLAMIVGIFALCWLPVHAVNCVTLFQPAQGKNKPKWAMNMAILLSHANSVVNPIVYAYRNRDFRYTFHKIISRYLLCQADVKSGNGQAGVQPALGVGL

Adenosine receptor A1 = molecular target: T2, Adenosine receptor A1 (Homo sapiens, UniProt P30542); assay: Displacement of [3H]CCPA from human A1 receptor expressed in CHO cell membrane by radioligand binding assay; assay type: cell membranes
T2 sequence (P30542 whole entry): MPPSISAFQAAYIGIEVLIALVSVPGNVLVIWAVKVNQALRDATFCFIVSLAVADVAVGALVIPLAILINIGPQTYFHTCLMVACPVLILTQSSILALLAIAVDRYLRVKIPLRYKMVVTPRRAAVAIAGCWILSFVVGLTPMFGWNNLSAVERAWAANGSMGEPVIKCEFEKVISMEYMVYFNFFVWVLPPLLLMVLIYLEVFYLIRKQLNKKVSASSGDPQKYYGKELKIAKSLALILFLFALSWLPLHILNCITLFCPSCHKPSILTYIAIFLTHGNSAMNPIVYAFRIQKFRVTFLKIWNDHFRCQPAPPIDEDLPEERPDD
In short: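 CHO membranes prepared by 1,000 x g clearing, then 100,000 x g sedimentation, resuspended in 50 mM Tris/HCl pH 7.4 and kept at -80 °C. Labelled with 1 nM radioligand; nonspecific binding with theophylline (1 mM). Ki values from SCTFIT, mean of 3-6 replicates.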

Adenosine receptor A3 = molecular target: T3, Adenosine receptor A3 (Homo sapiens, UniProt P0DMS8); assay: Displacement of [3H]-HEMADO from human A3 receptor expressed in CHO cell membrane by radioligand binding assay; assay type: cell membranes
T3 sequence (P0DMS8 whole entry): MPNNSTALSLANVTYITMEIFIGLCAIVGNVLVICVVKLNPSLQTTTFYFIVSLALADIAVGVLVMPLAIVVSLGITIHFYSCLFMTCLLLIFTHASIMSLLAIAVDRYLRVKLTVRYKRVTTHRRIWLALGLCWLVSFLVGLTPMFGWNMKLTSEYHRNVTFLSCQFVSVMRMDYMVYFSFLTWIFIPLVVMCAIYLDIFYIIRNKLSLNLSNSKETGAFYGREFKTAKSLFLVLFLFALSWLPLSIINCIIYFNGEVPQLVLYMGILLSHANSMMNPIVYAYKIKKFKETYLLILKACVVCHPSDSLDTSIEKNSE
In short: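 Membranes from CHO cells with human receptor: low-speed spin at 1,000 x g, then crude membranes pelleted at 100,000 x g. Resuspended in 50 mM Tris/HCl, 10 mM MgCl2, 1 mM EDTA, pH 8.25, stored at -80 °C. Radioligand at 1 nM; nonspecific binding with 100 µM R-PIA. Ki by SCTFIT, mean of 3-6 replicates.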

Adenosine receptor A2a = Adenosine receptor A2a (Homo sapiens, UniProt P29274); assay: Displacement of [3H]-NECA from human A2A receptor expressed in CHO cell membrane by radioligand binding assay; assay type: cell membranes
Adenosine receptor A2a, sequence (P29274 whole entry): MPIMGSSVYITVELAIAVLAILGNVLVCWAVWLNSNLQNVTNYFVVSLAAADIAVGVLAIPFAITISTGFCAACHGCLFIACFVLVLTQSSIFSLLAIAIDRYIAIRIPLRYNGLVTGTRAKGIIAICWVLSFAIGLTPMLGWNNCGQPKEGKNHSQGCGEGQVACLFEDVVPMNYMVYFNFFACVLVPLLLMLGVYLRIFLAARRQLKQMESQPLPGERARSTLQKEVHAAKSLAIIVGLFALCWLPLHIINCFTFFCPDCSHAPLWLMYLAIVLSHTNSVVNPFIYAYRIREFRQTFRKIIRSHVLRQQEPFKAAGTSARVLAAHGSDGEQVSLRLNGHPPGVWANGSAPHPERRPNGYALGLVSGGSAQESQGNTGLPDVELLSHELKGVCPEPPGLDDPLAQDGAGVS
In short: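 Crude membrane fraction from transfected CHO cells, obtained by 1,000 x g then 100,000 x g centrifugation, in 50 mM Tris/HCl pH 7.4, stored at -80 °C. Radioligand at 10 nM; 100 µM R-PIA defined nonspecific binding. Ki computed with SCTFIT, mean of 3-6 replicates.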

Compound	IC50 (Adenosine receptor A2b) [nM]	Ki (Adenosine receptor A1) [nM]	Ki (Adenosine receptor A3) [nM]	Ki (Adenosine receptor A2a) [nM]
CCOC(=O)CCCNc1nc2nn(C)cc2c2nc(-c3ccco3)nn12	> 10000	901	108	231
CCOC(=O)C[C@H](Nc1nc2nn(C)cc2c2nc(-c3ccco3)nn12)C(=O)OCC	> 10000	552	16.3	445
CCOC(=O)[C@@H](Cc1c[nH]c2ccccc12)Nc1nc2nn(C)cc2c2nc(-c3ccco3)nn12	–	1570	59.7	889
CCOC(=O)[C@H](Cc1ccc(O)cc1)Nc1nc2nn(C)cc2c2nc(-c3ccco3)nn12	> 10000	617	24.6	1300
CCOC(=O)[C@H](Cc1ccccc1)Nc1nc2nn(C)cc2c2nc(-c3ccco3)nn12	> 10000	1820	50.6	1300
COC(=O)[C@@H]1CCCN1c1nc2nn(C)cc2c2nc(-c3ccco3)nn12	> 10000	2270	113	428
CCOC(=O)CC[C@H](Nc1nc2nn(C)cc2c2nc(-c3ccco3)nn12)C(=O)OCC	> 10000	919	7.55	2670
CCOC(=O)C(Nc1nc2nn(C)cc2c2nc(-c3ccco3)nn12)c1ccccc1 (racemic)	> 10000	173	0.306	860
CCOC(=O)C(C)Nc1nc2nn(C)cc2c2nc(-c3ccco3)nn12 (racemic)	> 10000	2200	15.5	820
CCOC(=O)C(CO)Nc1nc2nn(C)cc2c2nc(-c3ccco3)nn12 (racemic)	–	312	17.1	348
CCOC(=O)C(Nc1nc2nn(C)cc2c2nc(-c3ccco3)nn12)C(O)c1ccccc1 (racemic)	> 10000	882	46.5	376
CCCCC(Nc1nc2nn(C)cc2c2nc(-c3ccco3)nn12)C(=O)OCC (racemic)	> 10000	388	1.06	551
CCOC(=O)C(CC(C)C)Nc1nc2nn(C)cc2c2nc(-c3ccco3)nn12 (racemic)	> 10000	322	0.5	398
CCOC(=O)C(Nc1nc2nn(C)cc2c2nc(-c3ccco3)nn12)C(C)C (racemic)	> 10000	591	1.72	1270
